Laboratory results from ChEMBL document CHEMBL4339209, “Chemical modifications of imidazole-containing alkoxyamines increase C-ON bond homolysis rate: Effects on their cytotoxic properties in glioblastoma cells” (Bioorg Med Chem, 2019).
Active and inactive are the calls of the source. No cut-off for these calls is given here.

Legend:
[1] = Dissociation constant, pKa of the compound in 1:1 v/v D2O/CD3OD by 1H-NMR spectrometric method; format: physicochemical
Outline: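 Samples in D2O/CD3OD (1:1 v/v) were adjusted with DCl/NaOD to a series of pH* values, read on a meter calibrated with non-deuterated standards, and 1H-NMR was recorded at 400 MHz. Imidazole proton chemical shifts were plotted against pH* and fitted sigmoidally. The pKa* was converted by pH = 0.929 pH* + 0.42.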

[2] = Half life in H2O/MeOH buffered with Na2CO3/NaHCO3 at pH 10.3 in presence of alkyl radical scavenger TEMPOR by 31P[1H]-NMR analysis; format: physicochemical; settings: buffer, pH 10.3
[3] = Half life in H2O/MeOH buffered with HCl/KCl at pH 2.2 in presence of alkyl radical scavenger TEMPOR by 31P[1H]-NMR analysis; format: physicochemical; settings: buffer
[4] = Half life in H2O/MeOH buffered with HEPES/NaCl at pH 7.4 in presence of alkyl radical scavenger TEMPOR by 31P[1H]-NMR analysis; format: physicochemical; settings: buffer
[5] = n-octanol/phosphate buffered saline partition coefficient, log D of the compound at pH 7.4 by shake-flask method; format: physicochemical; settings: octanol/water
Outline: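 Shake-flask partition between pre-saturated n-octanol and PBS at pH 7.4. The aqueous phase was quantified by RP-HPLC on a 4.6 × 50 mm column, eluting with CH3CN/H2O (each with 0.1% TFA) from 10:90 to 100:0 over 10 min.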

[6] = Stability in H2O/MeOH buffered with Na2CO3/NaHCO3 at pH 10.3 assessed as temperature; format: physicochemical; settings: buffer
U-251 [7] = assay: Cytotoxicity against human U251MG cells assessed as reduction in cell survival measured after 72 hrs by MTT assay; format: functional, cell-based; settings: for IC50: U-251, 72 h
Outline: (§1)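 MTT viability on 2D cultures, U87-MG in DMEM and U251-MG in EMEM with […], both with 10% FBS and Pen Strep. 5000 cells seeded, then 72 h exposure to 500, 250, 100, 50, 25, 10 and 5 μM (DMSO at most […]). MTT 0.5 mg/mL for 1 h, formazan in DMSO read at 550 nm. Survival as % of control. IC50 determined graphically. At least triplicate.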

[8] = Stability in H2O/MeOH buffered with HEPES/NaCl at pH 7.4 assessed as temperature; format: physicochemical; settings: buffer
[9] = Drug homolysis in H2O/MeOH buffered with Na2CO3/NaHCO3 at pH 10.3 assessed as activation energy in presence of alkyl radical scavenger TEMPOR by 31P[1H]-NMR analysis
[10] = Drug homolysis in H2O/MeOH buffered with HCl/KCl at pH 2.2 assessed as activation energy in presence of alkyl radical scavenger TEMPOR by 31P[1H]-NMR analysis
[11] = Drug homolysis in H2O/MeOH buffered with Na2CO3/NaHCO3 at pH 10.3 assessed as rate constant by measuring nitroxide level in presence of alkyl radical scavenger TEMPOR by 31P[1H]-NMR analysis
[12] = Drug homolysis in H2O/MeOH buffered with HEPES/NaCl at pH 7.4 assessed as rate constant by measuring nitroxide level in presence of alkyl radical scavenger TEMPOR by 31P[1H]-NMR analysis
[13] = Drug homolysis in H2O/MeOH buffered with HCl/KCl at pH 2.2 assessed as rate constant by measuring nitroxide level in presence of alkyl radical scavenger TEMPOR by 31P[1H]-NMR analysis
[14] = Drug homolysis in H2O/MeOH buffered with HEPES/NaCl at pH 7.4 assessed as activation energy in presence of alkyl radical scavenger TEMPOR by 31P[1H]-NMR analysis
U-87 MG = assay: Cytotoxicity against human U87MG cells assessed as reduction in cell survival measured after 72 hrs by MTT assay; format: functional, cell-based; settings: U-87MG ATCC; outline: as §1
U-251 [15] = assay: Cytotoxicity against human U251MG cells assessed as reduction in cell survival at IC50 measured after 72 hrs in presence of alkyl radical scavenger troxerutin by MTT assay; format: functional, cell-based
Outline: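 U251-MG cells in EMEM (10% FBS, Pen Strep, […]) were exposed for 72 h to alkoxyamine together with an equal concentration of the alkyl radical scavenger troxerutin. Survival was read by MTT (0.5 mg/mL, 1 h, OD 550 nm) as % of control, and compared with alkoxyamine alone. At least triplicate.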

Row | logD [5] | Structure (SMILES) | Kdiss [12] | Ea [14] [kcal/mol] | Activity (U-87 MG) | Activity (U-251 [7]) | further results
1 | 3.7 | CCOP(=O)(OCC)C(N(OC(C)c1nccn1C)C(C)(C)C)C(C)(C)C (stereo in doubt; form 2) [listing 1 of 2 here] |  |  |  |  | pKa [1]: 6.5; t1/2 [2]: 39 h; t1/2 [3]: 1.98 h; t1/2 [4]: 10 h
2 | 4 | CCOP(=O)(OCC)C(N(OC(C)c1c[nH]cn1)C(C)(C)C)C(C)(C)C (stereo in doubt; form 2) [listing 1 of 2 here] |  |  |  |  | pKa [1]: 6.13; t1/2 [2]: 456 h; t1/2 [3]: 190 h; T [6]: 70 °C; t1/2 [4]: 312 h; IC50 (U-251 [7]): 20 µM
3 |  | CCOP(=O)(OCC)C(N(OC(C)n1ccnc1)C(C)(C)C)C(C)(C)C (stereo in doubt; form 2) |  |  |  |  | pKa [1]: 5.81
4 | 0.3 | CCOP(=O)(OCC)C(N(OC(C)n1cc[n+](C)c1)C(C)(C)C)C(C)(C)C (stereo in doubt; form 2) [listing 1 of 2 here] |  |  |  |  | 
5 | 0.4 | CCOP(=O)(OCC)C(N(OC(C)c1cn(C)c[n+]1C)C(C)(C)C)C(C)(C)C (stereo in doubt; form 2) [listing 1 of 2 here] |  |  |  |  | T [8]: 80 °C; t1/2 [4]: 29 h
6 | 0.5 | CCOP(=O)(OCC)C(N(OC(C)c1n(C)cc[n+]1C)C(C)(C)C)C(C)(C)C (stereo in doubt; form 2) [listing 1 of 2 here] |  |  |  |  | T [8]: 60 °C; t1/2 [4]: 3.4 h
7 |  | CCOP(=O)(OCC)C(N(OC(C)c1c[nH]cn1)C(C)(C)C)C(C)(C)C (stereo in doubt; form 2) [listing 2 of 2 here] | 1.95 ×10⁻⁴ /s | 29.2 | Dose-dependent effect | Dose-dependent effect | Ea [9]: 29.5 kcal/mol; Ea [10]: 29 kcal/mol; Kdiss [11]: 4.07 ×10⁻⁵ /s; Kdiss [13]: 2.8 ×10⁻⁴ /s
8 |  | CCOP(=O)(OCC)C(N(OC(C)c1cn(C)c[n+]1C)C(C)(C)C)C(C)(C)C (stereo in doubt; form 2) [listing 2 of 2 here] | 1.61 ×10⁻³ /s | 27.7 | Dose-dependent effect | Dose-dependent effect | 
9 |  | CCOP(=O)(OCC)C(N(OC(C)c1cn(C)cn1)C(C)(C)C)C(C)(C)C (stereo in doubt; form 2) | 1.24 ×10⁻⁴ /s | 29.5 | Dose-dependent effect | Dose-dependent effect | Ea [9]: 30.3 kcal/mol; Ea [10]: 28.8 kcal/mol; Kdiss [11]: 4.57 ×10⁻⁵ /s; Kdiss [13]: 3.55 ×10⁻⁴ /s
10 |  | CCOP(=O)(OCC)C(N(OC(C)c1n(C)cc[n+]1C)C(C)(C)C)C(C)(C)C (stereo in doubt; form 2) [listing 2 of 2 here] | 1.1 ×10⁻³ /s | 26.4 | Dose-dependent effect | Dose-dependent effect | 
11 |  | CCOP(=O)(OCC)C(N(OC(C)c1ncc[nH]1)C(C)(C)C)C(C)(C)C (stereo in doubt; form 2) | 2.61 ×10⁻⁴ /s | 28.2 | Dose-dependent effect | Dose-dependent effect | Ea [9]: 29.1 kcal/mol; Ea [10]: 26.6 kcal/mol; Kdiss [11]: 2.47 ×10⁻⁴ /s; Kdiss [13]: 9.16 ×10⁻⁴ /s
12 |  | CCOP(=O)(OCC)C(N(OC(C)c1nccn1C)C(C)(C)C)C(C)(C)C (stereo in doubt; form 2) [listing 2 of 2 here] | 1.28 ×10⁻³ /s | 27.1 | Dose-dependent effect | Dose-dependent effect | Ea [9]: 27.9 kcal/mol; Ea [10]: 26.1 kcal/mol; Kdiss [11]: 1.23 ×10⁻³ /s; Kdiss [13]: 1.8 ×10⁻³ /s
13 |  | CCOP(=O)(OCC)C(N(OC(C)n1cc[n+](C)c1)C(C)(C)C)C(C)(C)C (stereo in doubt; form 2) [listing 2 of 2 here] | 2.84 ×10⁻⁵ /s | 32.3 | Dose-dependent effect | Dose-dependent effect | Activity (U-251 [15]): Active
14 |  | Cn1nnc2c(C(N)=O)ncn2c1=O [TEMOZOLOMIDE] |  |  |  |  | IC50 (U-251 [7]): 455 µM
